# Activity calls are given as the source filed them. The calls are words filed in the database; no cut-off is given here.
# Assays:
# Assay type in all cases: cell-based
# [1] = molecular target: T1, von Hippel-Lindau disease tumor suppressor/Protein deacetylase HDAC6 (Homo sapiens, UniProt Q9UBN7+P40337); test: Protac activity at VHL/HDAC6 in human MM1S cells assessed as HDAC6 degradation at 100 nM measured after 6 hrs by Western blot analysis
# How it was run: (§1)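 MM1S cells were treated with degraders at 100 nM for 6 h. Lysates were analysed by Western blot for HDAC6 and acetylated tubulin.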
# Target sequence in this assay (P40337 whole entry, looked up): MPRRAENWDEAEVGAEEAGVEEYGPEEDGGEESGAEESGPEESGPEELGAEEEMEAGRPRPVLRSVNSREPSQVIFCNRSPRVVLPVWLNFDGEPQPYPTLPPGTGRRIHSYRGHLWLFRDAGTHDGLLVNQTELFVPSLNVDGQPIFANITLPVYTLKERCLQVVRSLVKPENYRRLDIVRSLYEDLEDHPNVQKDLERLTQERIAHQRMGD
# Target sequence in this assay (Q9UBN7 whole entry, looked up): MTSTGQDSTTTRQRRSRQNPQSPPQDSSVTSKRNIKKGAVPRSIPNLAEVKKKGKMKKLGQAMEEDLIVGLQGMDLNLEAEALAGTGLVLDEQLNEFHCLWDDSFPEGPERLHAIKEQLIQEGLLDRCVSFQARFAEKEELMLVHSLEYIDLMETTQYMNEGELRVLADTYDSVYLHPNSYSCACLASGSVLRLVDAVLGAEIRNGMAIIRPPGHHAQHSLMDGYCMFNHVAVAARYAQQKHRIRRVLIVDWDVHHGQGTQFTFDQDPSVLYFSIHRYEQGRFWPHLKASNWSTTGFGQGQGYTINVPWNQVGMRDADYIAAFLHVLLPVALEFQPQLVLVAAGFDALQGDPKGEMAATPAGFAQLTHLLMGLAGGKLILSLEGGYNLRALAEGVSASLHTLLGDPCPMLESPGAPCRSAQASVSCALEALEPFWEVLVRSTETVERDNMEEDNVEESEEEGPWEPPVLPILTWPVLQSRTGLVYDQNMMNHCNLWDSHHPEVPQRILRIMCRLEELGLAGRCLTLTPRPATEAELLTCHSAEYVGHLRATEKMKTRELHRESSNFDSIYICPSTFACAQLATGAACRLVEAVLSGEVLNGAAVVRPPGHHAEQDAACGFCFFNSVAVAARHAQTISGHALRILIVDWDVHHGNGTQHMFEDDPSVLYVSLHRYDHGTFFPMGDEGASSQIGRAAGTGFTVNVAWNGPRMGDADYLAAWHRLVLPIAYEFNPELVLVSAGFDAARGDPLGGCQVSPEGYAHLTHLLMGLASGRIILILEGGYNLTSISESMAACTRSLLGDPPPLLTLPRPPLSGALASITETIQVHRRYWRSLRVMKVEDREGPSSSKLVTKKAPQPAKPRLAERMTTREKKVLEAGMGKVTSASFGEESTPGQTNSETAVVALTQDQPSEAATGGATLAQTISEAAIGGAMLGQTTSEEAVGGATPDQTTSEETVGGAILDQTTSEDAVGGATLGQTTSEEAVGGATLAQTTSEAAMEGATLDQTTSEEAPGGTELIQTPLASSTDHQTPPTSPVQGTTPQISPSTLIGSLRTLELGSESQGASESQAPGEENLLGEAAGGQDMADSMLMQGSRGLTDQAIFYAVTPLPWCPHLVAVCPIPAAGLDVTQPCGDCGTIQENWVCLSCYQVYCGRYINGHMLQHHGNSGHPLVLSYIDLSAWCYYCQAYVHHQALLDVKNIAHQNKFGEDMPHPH
# [2] = molecular target: T1, von Hippel-Lindau disease tumor suppressor/Protein deacetylase HDAC6; test: Protac activity at VHL/HDAC6 in human MM1S cells assessed as increase in tubulin acetylation at 100 nM measured after 6 hrs by Western blot analysis; how it was run: as §1
# Target sequence in this assay (P40337 whole entry, looked up): as the sequence (P40337 whole entry, looked up) above
# Target sequence in this assay (Q9UBN7 whole entry, looked up): as the sequence (Q9UBN7 whole entry, looked up) above
# [3] = molecular target: T1, von Hippel-Lindau disease tumor suppressor/Protein deacetylase HDAC6; test: Protac activity at VHL/HDAC6 in human MM1S cells assessed as HDAC6 degradation at 100 nM measured after 6 hrs by ELISA
# How it was run: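 Linker-length screen. MM1S cells were treated with degraders at 100 nM for 6 h, and HDAC6 protein level was quantified by in-cell ELISA.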
# Target sequence in this assay (P40337 whole entry, looked up): as the sequence (P40337 whole entry, looked up) above
# Target sequence in this assay (Q9UBN7 whole entry, looked up): as the sequence (Q9UBN7 whole entry, looked up) above
# [4] = molecular target: T2, Protein cereblon/Protein deacetylase HDAC6 (Mus musculus, UniProt Q9Z2V5+Q8C7D2); test: Protac activity at CRBN/HDAC6 in mouse 4935 cells assessed as HDAC6 degradation after 6 hrs by Western blot analysis
# T2 sequence (Q9Z2V5 whole entry): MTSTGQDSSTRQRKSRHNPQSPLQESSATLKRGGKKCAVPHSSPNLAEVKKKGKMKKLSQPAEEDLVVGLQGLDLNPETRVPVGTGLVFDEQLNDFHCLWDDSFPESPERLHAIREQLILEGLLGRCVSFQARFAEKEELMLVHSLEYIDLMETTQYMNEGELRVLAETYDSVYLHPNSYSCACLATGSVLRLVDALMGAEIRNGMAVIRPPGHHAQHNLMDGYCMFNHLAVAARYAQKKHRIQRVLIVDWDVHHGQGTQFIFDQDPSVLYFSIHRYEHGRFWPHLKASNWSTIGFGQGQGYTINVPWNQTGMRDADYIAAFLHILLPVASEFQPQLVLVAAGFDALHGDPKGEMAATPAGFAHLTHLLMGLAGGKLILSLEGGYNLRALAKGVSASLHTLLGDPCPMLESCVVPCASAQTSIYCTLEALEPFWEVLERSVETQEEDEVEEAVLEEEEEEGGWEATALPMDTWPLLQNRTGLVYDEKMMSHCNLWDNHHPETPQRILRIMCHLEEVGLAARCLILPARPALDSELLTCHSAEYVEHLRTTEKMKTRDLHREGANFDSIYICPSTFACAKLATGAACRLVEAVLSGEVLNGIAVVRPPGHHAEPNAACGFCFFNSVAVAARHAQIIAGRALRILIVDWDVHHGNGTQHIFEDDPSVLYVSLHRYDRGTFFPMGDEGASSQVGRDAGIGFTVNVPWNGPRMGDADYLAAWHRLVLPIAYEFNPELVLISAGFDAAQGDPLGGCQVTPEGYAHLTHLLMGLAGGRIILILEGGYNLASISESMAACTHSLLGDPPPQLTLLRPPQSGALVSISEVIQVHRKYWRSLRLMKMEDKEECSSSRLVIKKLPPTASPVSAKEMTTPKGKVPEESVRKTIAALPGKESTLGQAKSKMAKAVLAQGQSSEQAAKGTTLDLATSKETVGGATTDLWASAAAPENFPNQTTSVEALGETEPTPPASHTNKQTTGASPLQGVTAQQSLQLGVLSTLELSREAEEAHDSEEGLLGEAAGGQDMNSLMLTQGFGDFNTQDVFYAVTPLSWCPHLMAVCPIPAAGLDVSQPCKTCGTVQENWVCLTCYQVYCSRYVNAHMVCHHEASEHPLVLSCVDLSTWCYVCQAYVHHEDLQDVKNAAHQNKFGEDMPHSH
# T2 sequence (Q8C7D2 whole entry): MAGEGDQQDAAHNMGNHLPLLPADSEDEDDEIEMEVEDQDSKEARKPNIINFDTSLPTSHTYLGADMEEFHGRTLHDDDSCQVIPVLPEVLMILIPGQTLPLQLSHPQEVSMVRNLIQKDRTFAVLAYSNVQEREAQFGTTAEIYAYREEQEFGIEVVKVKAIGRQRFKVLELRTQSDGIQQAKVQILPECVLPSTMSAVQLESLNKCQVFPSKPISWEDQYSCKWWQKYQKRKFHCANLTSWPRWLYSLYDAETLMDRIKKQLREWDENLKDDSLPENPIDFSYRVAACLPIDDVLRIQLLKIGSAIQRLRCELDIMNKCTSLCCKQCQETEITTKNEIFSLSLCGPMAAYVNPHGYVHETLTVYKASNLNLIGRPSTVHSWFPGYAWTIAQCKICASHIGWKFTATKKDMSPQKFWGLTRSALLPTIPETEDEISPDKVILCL
# How it was run: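 Mouse 4935 cells were treated with degraders for 6 h, then analysed by Western blot for HDAC6 and acetylated tubulin.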
# [5] = molecular target: T2, Protein cereblon/Protein deacetylase HDAC6; test: Protac activity at CRBN/HDAC6 in mouse 4935 cells assessed as HDAC6 degradation after 6 hrs by ELISA
# How it was run: (§2)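 Mouse 4935 cells were treated with degrader for 6 h, and HDAC6 level was measured by in-cell ELISA.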
# [6] = molecular target: T3, Protein cereblon/Protein deacetylase HDAC6 (Homo sapiens, UniProt Q9UBN7+Q96SW2); test: Protac activity at CRBN/HDAC6 in human MM1S cells assessed as reduction in protein level at 100 nM after 4 hrs by Western blot analysis
# Target sequence in this assay (Q96SW2 whole entry, looked up): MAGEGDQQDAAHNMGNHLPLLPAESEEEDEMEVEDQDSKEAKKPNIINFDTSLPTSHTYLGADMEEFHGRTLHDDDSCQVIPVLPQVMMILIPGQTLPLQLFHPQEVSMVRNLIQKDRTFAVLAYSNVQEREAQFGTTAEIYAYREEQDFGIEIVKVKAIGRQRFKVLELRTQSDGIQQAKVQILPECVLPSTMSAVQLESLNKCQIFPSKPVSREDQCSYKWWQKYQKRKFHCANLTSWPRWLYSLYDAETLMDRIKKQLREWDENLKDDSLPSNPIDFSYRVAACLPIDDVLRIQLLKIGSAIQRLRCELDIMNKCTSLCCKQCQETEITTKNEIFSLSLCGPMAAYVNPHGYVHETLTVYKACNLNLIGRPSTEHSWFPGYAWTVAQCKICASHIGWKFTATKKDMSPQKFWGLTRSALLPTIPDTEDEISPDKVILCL
# Target sequence in this assay (Q9UBN7 whole entry, looked up): as the sequence (Q9UBN7 whole entry, looked up) above
# [7] = molecular target: T3, Protein cereblon/Protein deacetylase HDAC6; test: Protac activity at CRBN/HDAC6 in human MM1S cells measured after 6 hrs by ELISA relative to control
# How it was run: (§3)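 MM1S multiple myeloma cells exposed to degraders for 6 h. HDAC6 protein level was read by in-cell ELISA; dose-response ran from 1 nM to 3 μM. DC50 and Dmax were derived from the dose-response curve.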
# Target sequence in this assay (Q96SW2 whole entry, looked up): as the sequence (Q96SW2 whole entry, looked up) above
# Target sequence in this assay (Q9UBN7 whole entry, looked up): as the sequence (Q9UBN7 whole entry, looked up) above
# [8] = molecular target: T3, Protein cereblon/Protein deacetylase HDAC6; test: Protac activity at CRBN/HDAC6 in human MM1S cells assessed as reduction in protein level at 100 nM after 30 mins by Western blot analysis
# Target sequence in this assay (Q96SW2 whole entry, looked up): as the sequence (Q96SW2 whole entry, looked up) above
# Target sequence in this assay (Q9UBN7 whole entry, looked up): as the sequence (Q9UBN7 whole entry, looked up) above
# [9] = molecular target: T3, Protein cereblon/Protein deacetylase HDAC6; test: Protac activity at CRBN/HDAC6 in human MM1S cells measured after 6 hrs by ELISA; how it was run: as §3
# Target sequence in this assay (Q9UBN7 whole entry): as the sequence (Q9UBN7 whole entry, looked up) above
# Target sequence in this assay (Q96SW2 whole entry): as the sequence (Q96SW2 whole entry, looked up) above
# [10] = molecular target: Protein cereblon/Protein deacetylase HDAC6 (Mus musculus) (UniProt Q9Z2V5+Q8C7D2); test: Protac activity at CRBN/HDAC6 in mouse 4935 cells assessed as HDAC6 degradation after 6 hrs by relative to control; how it was run: as §2
# [11] = molecular target: T3, Protein cereblon/Protein deacetylase HDAC6; test: Protac activity at CRBN/HDAC6 in human MM1S cells assessed as increase in tubulin acetylation at 300 nM to 1 microM after 6 hrs by Western blot analysis
# Target sequence in this assay (Q96SW2 whole entry, looked up): as above
# Target sequence in this assay (Q9UBN7 whole entry, looked up): as the sequence (Q9UBN7 whole entry, looked up) above
# [12] = molecular target: T1, von Hippel-Lindau disease tumor suppressor/Protein deacetylase HDAC6; test: Protac activity at VHL/HDAC6 in human MM1S cells measured after 6 hrs by ELISA; how it was run: as §3
# Target sequence in this assay (Q9UBN7 whole entry): as the sequence (Q9UBN7 whole entry, looked up) above
# Target sequence in this assay (P40337 whole entry): as the sequence (P40337 whole entry, looked up) above
# [13] = molecular target: T1, von Hippel-Lindau disease tumor suppressor/Protein deacetylase HDAC6; test: Protac activity at VHL/HDAC6 in human MM1S cells measured after 6 hrs by ELISA relative to control; how it was run: as §3
# Target sequence in this assay (P40337 whole entry, looked up): as above
# Target sequence in this assay (Q9UBN7 whole entry, looked up): as the sequence (Q9UBN7 whole entry, looked up) above
Compound,Activity [1],Activity [3],further results
CCCCN(Cc1ccc(C(=O)NO)cc1)C(=O)Nc1ccc(OCCCCCCCCCCn2cc(CCCCC(=O)N[C@H](C(=O)N3C[C@H](O)C[C@H]3C(=O)NCc3ccc(-c4scnc4C)cc3)C(C)(C)C)nn2)cc1,Active,Active,Activity [2]: Active
CCCCN(Cc1ccc(C(=O)NO)cc1)C(=O)Nc1ccc(OCCn2cc(CCCCC(=O)N[C@H](C(=O)N3C[C@H](O)C[C@H]3C(=O)NCc3ccc(-c4scnc4C)cc3)C(C)(C)C)nn2)cc1,–,Active,–
CCCCN(Cc1ccc(C(=O)NO)cc1)C(=O)Nc1ccc(OCCCCCn2cc(CNc3cccc4c3C(=O)N(C3CCC(=O)NC3=O)C4=O)nn2)cc1 (stereo unspecified),–,–,DC50 [4]: 360 nM; DC50 [5]: 18 nM; Activity [6]: Active; Emax [7]: 86%; Activity [8]: Active; DC50 [9]: 2.2 nM; Emax [10]: 45%; Activity [11]: Active
CCCCN(Cc1ccc(C(=O)NO)cc1)C(=O)Nc1ccc(OCCCCCCCCCCCCn2cc(CCCCC(=O)N[C@H](C(=O)N3C[C@H](O)C[C@H]3C(=O)NCc3ccc(-c4scnc4C)cc3)C(C)(C)C)nn2)cc1,Active,Active,DC50 [12]: 11 nM; Emax [13]: 89%
CCCCN(Cc1ccc(C(=O)NO)cc1)C(=O)Nc1ccc(OCCCn2cc(CCCCC(=O)N[C@H](C(=O)N3C[C@H](O)C[C@H]3C(=O)NCc3ccc(-c4scnc4C)cc3)C(C)(C)C)nn2)cc1,–,Active,–
CCCCN(Cc1ccc(C(=O)NO)cc1)C(=O)Nc1ccc(OCCCCCCCCCn2cc(CCCCC(=O)N[C@H](C(=O)N3C[C@H](O)C[C@H]3C(=O)NCc3ccc(-c4scnc4C)cc3)C(C)(C)C)nn2)cc1,Active,Active,Activity [2]: Active
CCCCN(Cc1ccc(C(=O)NO)cc1)C(=O)Nc1ccc(OCCCCn2cc(CCCCC(=O)N[C@H](C(=O)N3C[C@H](O)C[C@H]3C(=O)NCc3ccc(-c4scnc4C)cc3)C(C)(C)C)nn2)cc1,–,Active,–

# More lines, main results first:
Activity [1],Activity [3],Compound,further results
Active,Active,CCCCN(Cc1ccc(C(=O)NO)cc1)C(=O)Nc1ccc(OCCCCCCCCn2cc(CCCCC(=O)N[C@H](C(=O)N3C[C@H](O)C[C@H]3C(=O)NCc3ccc(-c4scnc4C)cc3)C(C)(C)C)nn2)cc1,–
–,Active,CCCCN(Cc1ccc(C(=O)NO)cc1)C(=O)Nc1ccc(OCCCCCn2cc(CCCCC(=O)N[C@H](C(=O)N3C[C@H](O)C[C@H]3C(=O)NCc3ccc(-c4scnc4C)cc3)C(C)(C)C)nn2)cc1,–
–,Active,CCCCN(Cc1ccc(C(=O)NO)cc1)C(=O)Nc1ccc(OCCCCCCCn2cc(CCCCC(=O)N[C@H](C(=O)N3C[C@H](O)C[C@H]3C(=O)NCc3ccc(-c4scnc4C)cc3)C(C)(C)C)nn2)cc1,–
–,Active,CCCCN(Cc1ccc(C(=O)NO)cc1)C(=O)Nc1ccc(OCCCCCCn2cc(CCCCC(=O)N[C@H](C(=O)N3C[C@H](O)C[C@H]3C(=O)NCc3ccc(-c4scnc4C)cc3)C(C)(C)C)nn2)cc1,–

# Reference: ChEMBL document CHEMBL4602716, “Development of Selective Histone Deacetylase 6 (HDAC6) Degraders Recruiting Von Hippel-Lindau (VHL) E3 Ubiquitin Ligase” (ACS Med Chem Lett, 2020)
